Laboratory results from ChEMBL document CHEMBL4610124, “Novel Thienopyrimidine Inhibitors of Leishmania N-Myristoyltransferase with On-Target Activity in Intracellular Amastigotes” (J Med Chem, 2020).
pEC50, pIC50: −log10 of the molar value.

Experiments:
[1] = Inhibition of Leishmania major NMT using p60 SRC(2 to […]) as substrate by CPM dye based fluorescence assay
[2] = test system: human NMT1 versus Leishmania donovani NMT; test: Selectivity ratio of IC50 for human NMT1 to IC50 for Leishmania donovani NMT; format: toxicity; conditions: read-out: Ratio IC50
Summary of the method: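 Ratio of IC₅₀ for HsNMT1 to IC₅₀ for LdNMT. Both were measured in a fluorogenic CPM assay, in which coenzyme A released by acyl transfer is detected with the thiol-reactive dye CPM.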

[3] = molecular target: T1, Glycylpeptide N-tetradecanoyltransferase 1 (Homo sapiens, UniProt P30419); format: ADME
T1 sequence (P30419 whole entry): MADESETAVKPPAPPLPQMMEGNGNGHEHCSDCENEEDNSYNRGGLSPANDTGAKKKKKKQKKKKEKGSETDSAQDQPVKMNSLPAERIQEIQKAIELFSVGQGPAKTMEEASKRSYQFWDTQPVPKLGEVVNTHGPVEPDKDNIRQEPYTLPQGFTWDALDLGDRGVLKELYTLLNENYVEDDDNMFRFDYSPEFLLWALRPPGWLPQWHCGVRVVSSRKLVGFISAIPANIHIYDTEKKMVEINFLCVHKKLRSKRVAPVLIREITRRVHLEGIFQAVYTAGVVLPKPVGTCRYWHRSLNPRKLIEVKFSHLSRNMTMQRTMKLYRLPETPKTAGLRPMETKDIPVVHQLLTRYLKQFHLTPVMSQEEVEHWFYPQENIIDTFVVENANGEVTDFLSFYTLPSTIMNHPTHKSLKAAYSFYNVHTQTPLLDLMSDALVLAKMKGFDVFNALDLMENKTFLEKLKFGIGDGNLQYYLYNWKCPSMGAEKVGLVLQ

[4] = Inhibition of Leishmania donovani NMT using p60 SRC(2 to […]) as substrate by CPM dye based fluorescence assay
Leishmania donovani [5] = test: Antileishmanial activity against Leishmania donovani MHOM/ET/67/HU3 intracellular amastigotes measured after 72 hrs by alamar blue dye based fluorescence assay; format: functional, organism-based; conditions: MHOM/ET/67/HU3, 72 h
Summary of the method: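 Ex vivo L. donovani LV9 amastigotes, kept by serial passage in Rag-2−/− mice, isolated from infected spleens by homogenization and saponin lysis. Plated at 4 × 10⁵ per well in RPMI with 20% heat-inactivated FCS, adenine, 20 mM MES (pH 5.5), hemin, biopterin and biotin.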

Leishmania donovani [6] = test: Effect on total NMT expression in Leishmania donovani MHOM/ET/67/HU3 intracellular amastigotes after 12 hrs in presence of YnMyr by Western blot analysis; format: ADME, organism-based
Summary of the method: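 Amastigotes from spleens of Rag-2−/− mice, isolated by saponin lysis, seeded at 7.5 × 10⁷/mL in RPMI/10% FCS with inhibitor for 1 h at 37 °C. Then resuspended in fresh medium with inhibitor plus YnMyr (50 μM final) for 12 h. Lysates were click-labelled and run on SDS-PAGE, then immunoblotted with anti-LdNMT antibody.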

| pIC50 [1] | pIC50 [4] | SMILES | selectivity ratio [2] | pIC50 [3] | pEC50 (Leishmania donovani [5]) | Activity (Leishmania donovani [6]) |
| --- | --- | --- | --- | --- | --- | --- |
|  | < 4.00 | CN(CCCN(C)c1nc(N(C)CCC#N)c2sccc2n1)Cc1ccccc1 |  |  |  |  |
|  | 4.52 | CN1CCN(c2nc(N(C)CCC#N)c3sccc3n2)CC1 |  |  |  |  |
|  | < 4.00 | CN(CCCO)c1nc(N(C)CCC#N)c2sccc2n1 |  |  |  |  |
| 5.68 |  | CN(C)CCCN(C)c1nc(N(C)CCC#N)c2ccccc2n1 |  |  | < 4.30 |  |
| 4.44 | 4.66 | CN(C)CCCN(C)c1nc(N(C)CCO)c2sccc2n1 |  |  |  |  |
|  | 4.36 | COCCN(C)c1nc(N(C)CCCN(C)C)nc2ccsc12 |  |  |  |  |
| 6.80 | 6.44 | CN(C)CCCN(C)c1nc(N(C)CCC#N)c2sc(C(C)(C)C)cc2n1 |  |  | 4.43 |  |
| 4.72 |  | CN(C)CCCN(C)c1nc(N2CCC[C@H]2CO)c2sccc2n1 |  |  | < 4.30 |  |
|  | 6.46 | CN(C)CCCN(C)c1nc(N(C)CCC#N)c2cc(Br)ccc2n1 |  |  | 4.77 |  |
| 4.89 |  | CCN(C)c1nc(N(C)CCCN(C)C)nc2ccsc12 | > 8 | < 4.00 |  |  |
|  | 5.62 | CN(C)CCCN(C)c1nc(N(C)CCC#N)c2cccnc2n1 | > 42 | < 4.00 |  |  |
|  | < 4.00 | CC(C)CN(C)CCCN(C)c1nc(N(C)CCC#N)c2sccc2n1 |  |  |  |  |
|  | 5.28 | CNCCCN(C)c1nc(N(C)CCC#N)c2sccc2n1 |  |  |  |  |
|  | < 4.00 | CC(=O)N(C)CCN(C)c1nc(N(C)CCCN(C)C)nc2ccsc12 |  | < 4.00 |  |  |
|  | 5.02 | COc1ccc2c(N(C)CCC#N)nc(N(C)CCCN(C)C)nc2c1 |  |  |  |  |
| 4.40 |  | CN(C)CCCN(C)c1nc(N(C)CCCO)c2sccc2n1 |  |  | < 4.30 |  |
| 4.89 |  | CN(C)CCCN(C)c1nc(N(C)CCC(N)=O)c2sccc2n1 |  |  | < 4.30 |  |
|  | 4.55 | CN(CCC#N)c1nc(N2CCNCC2)nc2ccsc12 |  |  |  |  |
|  | 5.74 | COc1ccc2nc(N(C)CCCN(C)C)nc(N(C)CCC#N)c2c1 | > 56 | < 4.00 |  |  |
|  | < 4.00 | CN(CCC#N)c1nc(N(C)C2CCOCC2)nc2ccsc12 |  |  |  |  |
| 5.57 | 6.23 to 6.82 | CN(C)CCCN(C)c1nc(N(C)CCC#N)c2sccc2n1 | > 170 | < 4.00 | < 4.30 |  |
|  | 4.27 | CN(C)CCCN(C)c1nc(N(C)CCC(=O)N(C)C)c2sccc2n1 |  |  |  |  |

Second part, the compound before the results:

| SMILES | pIC50 [1] | pIC50 [4] | selectivity ratio [2] | pIC50 [3] | pEC50 (Leishmania donovani [5]) | Activity (Leishmania donovani [6]) |
| --- | --- | --- | --- | --- | --- | --- |
| CN(CCC#N)c1nc(N(CCO)C2CCNCC2)nc2ccccc12 | 5.09 |  |  |  |  |  |
| CCN(C)c1nc(N(C)CCCN(C)C)nc2ccc(S(=O)(=O)Nc3c(C)nn(C)c3C)cc12 |  | 6.64 | 4.6 | 5.96 |  |  |
| CN1CCC(N(C)c2nc(N3CCC[C@H]3CC#N)c3sccc3n2)CC1 |  | 6.82 | > 660 | < 4.00 | 4.72 |  |
| CN(CCC#N)c1nc(N(C)C2CCNCC2)nc2ccsc12 |  | 6.30 | 22 | 4.96 | < 4.30 |  |
| CN(CCC#N)c1nc(N(C)C2CCN(Cc3ccccc3)CC2)nc2ccsc12 |  | 4.57 |  |  |  |  |
| CN(CCC#N)c1nc(N(C)C2CCN(Cc3ccccc3)C2)nc2ccsc12 (centres undefined) |  | < 4.00 |  |  |  |  |
| CN(C)CCCN(C)c1nc(N(C)CCC#N)c2c(ncn2C)n1 |  | < 4.00 |  | < 4.00 |  |  |
| CN1CCC(N(C)c2nc(N(C)CCC#N)c3ccccc3n2)C1 (centres undefined) |  | 5.02 |  |  | 5.18 | Non-Toxic |
| CN(CCC#N)c1nc(N(C)C2CCNCC2)nc2ccccc12 | 5.96 |  |  | < 4.00 | < 4.30 |  |
| CN(C)CCCN(C)c1nc(N(C)CCC#N)c2cc(-c3ccccc3)ccc2n1 |  | 6.41 | > 260 | < 4.00 |  |  |
| CN(CCC#N)c1nc(N(C)C2CCNC2)nc2ccccc12 (centres undefined) | 5.31 | 5.24 |  |  |  |  |
| CN(CCC#N)c1nc(N(C)C2CCNC2)nc2cc(C(C)(C)C)sc12 (centres undefined) |  | 5.26 | > 18 | < 4.00 | 4.68 |  |
| CN1CCC(N(C)c2nc(N(C)CCC#N)c3sc(C(C)(C)C)cc3n2)CC1 | 7.38 | 7.34 |  | 6.26 |  |  |
| CCN(C)c1nc(N(C)C2CCN(C)CC2)nc2ccsc12 | 6.14 |  |  | 5.10 | < 4.30 |  |
| Cc1ccccc1-c1ccc2nc(N(C)CCCN(C)C)nc(N(C)CCC#N)c2c1 |  | 6.17 | > 150 | < 4.00 |  |  |
| CN1CCC(N(C)c2nc(N(C)CCC#N)c3cc(Br)ccc3n2)C1 (centres undefined) |  | 5.26 | > 18 | < 4.00 |  |  |
| COc1ccc2nc(N(C)C3CCN(C)CC3)nc(N(C)CCC#N)c2c1 |  | 6.30 | > 200 | < 4.00 |  |  |

| SMILES | pIC50 [1] | pIC50 [4] | selectivity ratio [2] | pIC50 [3] | pEC50 (Leishmania donovani [5]) | Activity (Leishmania donovani [6]) |
| --- | --- | --- | --- | --- | --- | --- |
| CC(C)CN1CCC(N(C)c2nc(N(C)CCC#N)c3sccc3n2)CC1 |  | 5.40 | > 25 | < 4.00 |  |  |
| CN1CCC(N(C)c2nc(N(C)CCC#N)c3sccc3n2)CC1 | 6.70 | 6.47 |  | 5.24 |  | Non-Toxic |
| COCCN(C)c1nc(N2CCN(C)CC2)nc2ccsc12 |  | 4.64 |  |  |  |  |
| COc1ccc(-c2ccc3nc(N(C)CCCN(C)C)nc(N(C)CCC#N)c3c2)c(C)c1 |  | 5.18 | > 15 | < 4.00 |  |  |
| CN(CCC#N)c1nc(N(C)C2CCN(Cc3ccccc3)C2)nc2cc(C(C)(C)C)sc12 (centres undefined) |  | 5.11 |  |  |  |  |
| CCN(C)c1nc(N(C)C2CCN(Cc3ccccc3)CC2)nc2ccsc12 |  | < 4.00 |  |  |  |  |
| CN(CCC#N)c1nc(N(C)[C@H]2C[C@H]3CC[C@@H](C2)N3C)nc2ccccc12 | 4.89 | 4.80 |  | < 4.00 | < 4.30 |  |
| COC[C@@H]1CCCN1c1nc(N(C)C2CCN(C)CC2)nc2ccsc12 |  | 6.06 | > 120 | < 4.00 | 4.59 |  |
| CCN(C)c1nc(N(C)C2CCNCC2)nc2ccc(S(=O)(=O)Nc3c(C)nn(C)c3C)cc12 |  |  | 5.2 | 5.77 |  |  |
| CN(C)CCCN(C)c1ncc2sccc2n1 |  | < 4.00 |  |  |  |  |
| CCN1CCC(N(C)c2nc(N(C)CCC#N)c3ccccc3n2)CC1 | 6.02 | 6.01 |  |  | < 4.30 |  |
| CCN(C)c1nc(N(C)C2CCN(C)CC2)nc2ccc(S(=O)(=O)Nc3c(C)nn(C)c3C)cc12 |  | 6.70 | 11 | 5.64 |  |  |
| COC[C@@H]1CCCN1c1nc(N(C)C2CCNCC2)nc2ccsc12 |  | 5.37 | 1.2 | 5.30 |  |  |
| CN1CCC(N(C)c2nc(N(C)CCC#N)c3sc(C(C)(C)C)cc3n2)C1 (centres undefined) |  |  |  |  |  | Non-Toxic |
| CN1CCC(N(C)c2nc(N(C)CCC#N)c3cc(Br)ccc3n2)CC1 |  | 6.02 | > 20 | < 4.00 |  |  |
| CN(C)CCCN(C)c1nccc(N(C)CCC#N)n1 |  | < 4.00 |  | < 4.00 |  |  |
| CN(c1nc(N2CCC[C@H]2CC#N)c2sccc2n1)C1CCNCC1 |  | 6.68 | 7.8 | 5.80 |  |  |
